≈ marks a conversion by molar mass, not a printed value.
Assays:
Schistosoma mansoni = experiment: WHO-TDR: Schistosomiasis; type: functional; set-up: concentration or dose not given beside the values
Summary of the method: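 Values are reported as percent inhibition and IC50. They come from a whole-organism screen of a 10,000-compound diverse Life Chemicals library against larval and/or adult worms of Schistosoma mansoni, Puerto Rican strain. The library had been filtered for drug-likeness and reactive groups.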

Onchocerca ochengi [1] = experiment: (§1) WHO-TDR: Onchocerciasis; type: functional; set-up: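 at 12.5 µM on microfilariae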
Summary of the method: (§2)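 Values are reported as percent inhibition and as IC50. They come from a whole-organism screen of a 10,000-compound diverse Life Chemicals library against microfilariae of Onchocerca ochengi or Onchocerca lienalis. The screen followed previously published standard procedures, with reference drugs as positive controls.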

[2] = tested on: Trypanosoma brucei brucei; experiment: WHO-TDR: Human African Trypanosomiasis (HAT); type: functional, organism-based; settings: Squib-427
Summary of the method: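 Values are IC50 figures for antiparasitic potency. They come from a whole-organism screen of 10,000 diverse Life Chemicals compounds against bloodstream-form Trypanosoma brucei (Squib 427 strain).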

Plasmodium falciparum K1 = experiment: WHO-TDR: Malaria; type: functional, organism-based, Homo sapiens; settings: Erythrocyte
Summary of the method: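 Values are IC50 figures for antiplasmodial potency. They come from a whole-organism screen of 10,000 diverse Life Chemicals compounds against Plasmodium falciparum K1 growing inside human red blood cells, run by previously published standard procedures.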

Leishmania infantum = experiment: WHO-TDR: Leishmaniasis; type: functional, organism-based, Mus musculus; settings: Macrophage
Summary of the method: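 Values are IC50 figures for antiparasitic potency. They come from a whole-organism screen of a 10,000-compound diverse Life Chemicals library against Leishmania infantum MHOM/MA(BE)/67 amastigotes inside murine peritoneal macrophage host cells.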

Trypanosoma cruzi = experiment: WHO-TDR: Chagas disease; type: functional, organism-based, Homo sapiens; settings: MRC5
Summary of the method: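 Whole-organism screen of a 10,000-compound diverse library from Life Chemicals, filtered for drug-likeness and reactive groups, against intracellular amastigotes of Trypanosoma cruzi Tulahuen CL2 beta-galactosidase strain grown in MRC-5SV2 human lung fibroblast host cells. The assay followed previously published standard procedures, with a reference drug as positive control. Antiparasitic potency is reported as IC50.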

Onchocerca ochengi [3] = experiment: as §1; type: functional; set-up: concentration or dose not given beside the values; summary of the method: as §2; remark: listed apart in the source
[4] = WHO-TDR: Cytotoxicity; type: toxicity, cell-based; settings: human, MRC5 cells

| Structure (SMILES) | % Inhibition (Schistosoma mansoni) [%] | % Inhibition (Onchocerca ochengi [1]) [%] | IC50 [2] [µg/mL] | IC50 (Plasmodium falciparum K1) [µg/mL] | IC50 (Leishmania infantum) [µg/mL] | IC50 (Trypanosoma cruzi) [µg/mL] | % Inhibition (Onchocerca ochengi [3]) [%] | IC50 [4] [µg/mL] |
| --- | --- | --- | --- | --- | --- | --- | --- | --- |
| O=C(CC1CCCC1)Nc1nc(CSCc2ccc(F)cc2)cs1 | 0 | 100 | 3.5 (≈ 9.6 µM) | 3.04 (≈ 8.35 µM) | > 10.9 | 2.43 (≈ 6.67 µM) | 0 | > 10.9 |
| O=C(Cn1c(=O)n(Cc2cccs2)c(=O)c2ncccc21)OCc1ccccc1 | 0 | 100 | > 12.2 | > 12.2 | > 12.2 | > 12.2 | 0 | > 12.2 |
| O=C(Cc1cccc2ccccc12)Nc1onc2c1CCC2 | 0 | 0 | 0.253 (≈ 0.865 µM) | 1.69 (≈ 5.79 µM) | > 8.77 | 0.498 (≈ 1.7 µM) | 0 | 2.87 (≈ 9.83 µM) |
| CCCN1C(=O)C(C)(C)COc2cc(NS(=O)(=O)Cc3ccc(C)cc3)ccc21 | 0 | 100 | 4.62 (≈ 11.1 µM) | > 12.5 | > 12.5 | > 12.5 | 60 | > 12.5 |
| C=CCN1C(=O)C(C)(C)COc2cc(NS(=O)(=O)C3CCCCC3)ccc21 | 0 | 100 | 3.72 (≈ 9.49 µM) | > 11.8 | > 11.8 | 8.42 (≈ 21.4 µM) | 60 | > 11.8 |
| O=C(NCCc1c[nH]c2ccccc12)c1n[nH]c2ccccc12 | 0 | 100 | > 9.13 | > 9.13 | > 9.13 | 8.2 (≈ 27 µM) | 0 | > 9.13 |
| CN1CCN(C(CNC(=O)c2c(F)cccc2F)c2ccsc2)CC1 (stereo not drawn) | 0 | 0 | > 11 | > 11 | > 11 | 0.406 (≈ 1.11 µM) | 0 | > 11 |
| C=CCN1C(=O)C(C)(C)COc2cc(NS(=O)(=O)c3ccccc3Cl)ccc21 | 0 | 100 | 4.04 (≈ 9.6 µM) | > 12.6 | 4.09 (≈ 9.71 µM) | 4.05 (≈ 9.61 µM) | 0 | > 12.6 |
| C=CCN1C(=O)C(C)(C)COc2ccc(NS(=O)(=O)c3ccc4c(c3)CCCC4)cc21 | 0 | 100 | > 13.2 | > 13.2 | 4.28 (≈ 9.71 µM) | 11.4 (≈ 26 µM) | 0 | > 13.2 |
| CCCc1cc(=O)[nH]c(-n2nc(C)cc2NC(=O)c2ccc(Br)o2)n1 | 75 | 50 | 0.39 (≈ 0.96 µM) | 0.703 (≈ 1.73 µM) | 3.94 (≈ 9.71 µM) | < 0.122 | 0 | 0.441 (≈ 1.08 µM) |
| O=C1CC(CNS(=O)(=O)c2ccccc2C(F)(F)F)CN1c1ccc(Cl)cc1 (stereo not drawn) | 0 | 100 | 4.25 (≈ 9.83 µM) | > 13 | > 13 | 4.11 (≈ 9.49 µM) | 0 | > 13 |
| COc1ccc(CCNC(=O)NCC2CC(=O)N(c3ccc(Cl)cc3)C2)cc1 (stereo not drawn) | 0 | 100 | > 12.1 | > 12.1 | > 12.1 | 6.28 (≈ 15.6 µM) | 75 | > 12.1 |
| CC(C)S(=O)(=O)Nc1ccc2c(c1)NC(=O)C(C)(C)CO2 | 0 | 100 | 6.82 (≈ 21.8 µM) | 3.66 (≈ 11.7 µM) | > 9.37 | 3.93 (≈ 12.6 µM) | 0 | > 9.37 |
| CCc1ccc(S(=O)(=O)Nc2ccc3c(c2)NC(=O)C(C)(C)CO3)s1 | 0 | 100 | 3.08 (≈ 8.08 µM) | > 11.4 | 3.69 (≈ 9.71 µM) | 3.45 (≈ 9.08 µM) | 60 | > 11.4 |
| NC(=O)c1cc(-c2ccccc2)sc1NC(=O)Cc1ccc2c(c1)OCO2 | 0 | 100 | 3.65 (≈ 9.6 µM) | 5.1 (≈ 13.4 µM) | > 11.4 | > 11.4 | 0 | > 11.4 |
| Cc1cc(F)ccc1S(=O)(=O)Nc1ccc2c(c1)CN(C(=O)c1ccco1)CC2 | 0 | 100 | 4.03 (≈ 9.71 µM) | 6.28 (≈ 15.2 µM) | > 12.4 | 3.44 (≈ 8.3 µM) | 0 | 7.31 (≈ 17.6 µM) |

| Structure (SMILES) | % Inhibition (Schistosoma mansoni) [%] | % Inhibition (Onchocerca ochengi [1]) [%] | IC50 [2] [µg/mL] | IC50 (Plasmodium falciparum K1) [µg/mL] | IC50 (Leishmania infantum) [µg/mL] | IC50 (Trypanosoma cruzi) [µg/mL] | % Inhibition (Onchocerca ochengi [3]) [%] | IC50 [4] [µg/mL] |
| --- | --- | --- | --- | --- | --- | --- | --- | --- |
| CSCc1csc(NC(=O)Cc2ccc(Cl)cc2)n1 | 0 | 100 | 3 (≈ 9.6 µM) | 5.98 (≈ 19.1 µM) | > 9.38 | 2.47 (≈ 7.91 µM) | 75 | 3.7 (≈ 11.8 µM) |
| Cc1ccc2c(c1)NC(=O)c1cc(NC(=O)C3CCCC3)ccc1O2 | 0 | 0 | > 10.1 | 0.441 (≈ 1.31 µM) | > 10.1 | > 10.1 | 0 | > 10.1 |
| O=C1CC(CNS(=O)(=O)c2ccccc2F)CN1c1ccc(Cl)cc1 (stereo not drawn) | 0 | 100 | > 11.5 | > 11.5 | > 11.5 | > 11.5 | 0 | > 11.5 |
| O=C(Cc1csc(SCc2ccc(Cl)cc2)n1)NCCC1=CCCCC1 | 0 | 100 | 3.86 (≈ 9.49 µM) | > 12.2 | > 12.2 | 3.58 (≈ 8.8 µM) | 0 | > 12.2 |
| Cc1ccc(Cl)cc1S(=O)(=O)Nc1ccc2c(c1)NC(=O)C(C)(C)CO2 | 0 | 100 | 3.89 (≈ 9.85 µM) | > 11.8 | > 11.8 | 3.95 (≈ 10 µM) | 0 | > 11.8 |
| COc1ccc(Cl)cc1S(=O)(=O)Nc1ccc2c(c1)CCC(=O)N2CCC(C)C | 0 | 100 | 10.2 (≈ 23.4 µM) | > 13.1 | > 13.1 | > 13.1 | 0 | > 13.1 |
| CN1CCCc2cc(C(CNC(=O)COc3ccc(Cl)cc3)N3CCCC3)ccc21 (stereo not drawn) | 25 | 0 | 0.411 (≈ 0.96 µM) | > 12.8 | 4.16 (≈ 9.71 µM) | 4.46 (≈ 10.4 µM) | 0 | > 12.8 |
| CC(C)c1ccc(NC(=O)c2n[nH]c3ccccc23)cc1 | 0 | 100 | 2.65 (≈ 9.49 µM) | > 8.38 | > 8.38 | 2.58 (≈ 9.23 µM) | 0 | > 8.38 |
| O=C(COc1ccc(Cl)cc1Cl)Nc1onc2c1CCC2 | 0 | 0 | 0.334 (≈ 1.02 µM) | > 9.81 | > 9.81 | > 9.81 | 0 | > 9.81 |
| CC1CCN(C(C)CNC(=O)Nc2ccc(C(F)(F)F)cc2)CC1 (stereo not drawn) | 25 | 100 | 0.333 (≈ 0.971 µM) | 0.869 (≈ 2.53 µM) | 3.33 (≈ 9.71 µM) | 3.26 (≈ 9.49 µM) | 100 | 8.41 (≈ 24.5 µM) |
| Cc1cc(=O)n2c(n1)SCC2CC(=O)NCCC(c1ccccc1)c1ccccc1 (stereo not drawn) | 0 | 100 | 4.07 (≈ 9.71 µM) | 6.43 (≈ 15.3 µM) | > 12.6 | > 12.6 | 0 | > 12.6 |
| CCOc1ccc(N2CC(CNS(=O)(=O)c3c(C)cc(C)cc3C)CC2=O)cc1 (stereo not drawn) | 0 | 100 | > 12.5 | > 12.5 | > 12.5 | > 12.5 | 0 | > 12.5 |
| CCOc1ccc2ccccc2c1C(=O)Nc1cc(C)nn1-c1nc(C)cc(=O)[nH]1 | 100 | 100 | 0.327 (≈ 0.811 µM) | 0.399 (≈ 0.989 µM) | 0.627 (≈ 1.55 µM) | < 0.121 | 60 | 0.364 (≈ 0.902 µM) |
| COc1ccc(N2CCN(C(=O)c3csc(NC(=O)c4ccccc4)n3)CC2)cc1 | 0 | 100 | > 12.7 | > 12.7 | 6.56 (≈ 15.5 µM) | > 12.7 | 0 | > 12.7 |
| O=C(NCC1CC(=O)N(c2ccc(Cl)cc2)C1)NC1CCCCC1 (stereo not drawn) | 0 | 0 | > 10.5 | > 10.5 | > 10.5 | > 10.5 | 100 | > 10.5 |

From ChEMBL document CHEMBL2093137, “WHO-TDR NTD Screening”
